Assay outcomes: PubChem BioAssay, several laboratories
Hits are enriched below; roughly 6% of the tested compounds scored in any of these assays.
F-actin modifier: alters cytoskeleton assembly in HUVEC cells | HUVEC TNFa F-actin phalloidin imaging, high content | inhibition, % at 2 µM | 91,000 compounds, 0.18% hits | AID 836;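 active means inhibition above the batch mean plus 3 SD and confirmed as a hit by visual image inspection, cut at about 30% in these data, passing the limit was not always enough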
Jurkat viability: cytotoxicity toward Jurkat cells; Jurkat E6.1 viability, ATP luminescence, 48 h; inhibition, % at 4 µM; 56,000 compounds, 1.2% hits;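 active means inhibition above the mean inhibition of all tested compounds plus 3 SD, cut at about 28% in these data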
H69AR growth 86K: growth inhibitors of human H69AR lung tumor cells; H69AR lung tumor viability, ATP luminescence, 72 h; stronger effect = lower value; viability, % at 10 µM; 85,000 compounds, 6% hits; AID 598;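 active means viability at or below 40%; inactive means viability above 40%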;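 further: multidrug resistant small cell line overexpressing MRP-1 efflux transporter; 100% = mean luminescence of untreated control wells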
HUVEC inhibit: inhibitors of human endothelial cell proliferation. HUVEC proliferation, CellTiter-Glo luminescence, 72 h; stronger effect = lower value. viability, % at 10 µM (by protocol). 86,000 compounds, 1.1% hits;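 active means viability at or below 30%; inactive means viability above 30%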;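 further: 100% = median luminescence of DMSO-only cell control wells on each plate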
Fibroblast inh: blocks proliferation of human lung fibroblasts. LL 47 human lung fibroblast viability, ATP luminescence; stronger effect = lower value. viability, % at 10 µM. 85,000 compounds, 1.1% hits;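 active means viability at or below 50% in the single dose screen; inactive means viability above 50%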;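 further: compound exposure lasted 72 h before the ATP readout; 100% = median luminescence of untreated cell-only wells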
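material = human LL 47 lung fibroblast cells | dosing = compounds added from tenfold dosing solution, 0.1% DMSO final | timing = overnight cell rest, 72 h compound treatment at 37 °C | measured by = CellTiter-Glo luminescence measuring cellular ATP | evaluation = % viability versus median cells-only luminescence | control set = cell-only wells, no compound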
PTK2B oligo ant: blocks oligomerization of human Pyk2 in cells | Q14289 | 99,000 compounds, 0.83% hits | AID 1347419 | z-score (the deposit names both 25 µM and 10 µM) | Q293 cells, Pyk2 FERM NanoBiT luminescence; stronger effect = lower value;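 active means Z-score of -3 or lower, scaled per plate to the spread of control and sample wells; inactive means z-score above -3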;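 further: negative z-score means lost luminescence so less FERM oligomerization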
The depositor's hits bear a star; ? = inconclusive; · = no result given.

SMILES | F-actin modifier | Jurkat viability | H69AR growth 86K | HUVEC inhibit | Fibroblast inh | PTK2B oligo ant
COc1ccc(NCC(=O)N/N=C/C=C\c2ccccc2)cc1 | · | · | · | · | · | 0.68
COc1ccc(C(c2nnnn2Cc2cccs2)N2CCN(c3ccccc3F)CC2)cc1OC (centres undefined) | · | -4 | 76 | 96 | 92 | -3.6*
O=C(Nc1nc2nc(-c3ccccc3)cc(-c3ccccc3)n2n1)c1ccco1 | -11 | 1 | · | · | · | -3.5*
CCOc1cccc(NC(=O)C2CC(=O)N(C)C(=Nc3ccccc3)S2)c1 (centres undefined) | -2 | 3 | 21* | 73 | 94 | -1.4
CCC(=O)Oc1ccc(/C(CC)=C(\CC)c2ccc(OC(=O)CC)cc2)cc1 | · | · | 10* | 55 | 70 | ·
COc1ccccc1NC(=O)CN1CCN(C2c3ccccc3-c3ccccc32)CC1 | 3 | 13 | 38* | 66 | 78 | -0.61
CC(C)(C)C(=O)C(Oc1cccc2nonc12)n1cncn1 (centres undefined) | -9 | 8 | 101 | 108 | 99 | 0.66
CCn1c(C)nc2cc(-c3nnc(-c4c(-c5ccccc5)noc4C)o3)ccc21 | -3 | · | 93 | 66 | 100 | -3.1*
CCSc1nc2ccccc2n1C(=O)/C=C\c1ccc(OC)c(OC)c1 | 23 | · | · | · | · | -1.2
Cc1nc2c(sc3nc4c(cc32)COC(C)(C)C4)c(=O)n1CC(=O)NCc1ccco1 | · | · | 24* | 49 | 55 | 0.63
COc1ccc(S(=O)(=O)N2N=C(C)Oc3ccccc3C2=O)cc1 | -15 | · | 16* | 58 | 47* | 0.16
CCOc1cc(N2CCOCC2)c(OCC)cc1NS(=O)(=O)c1ccc(Cl)s1 | -34 | 69* | 20* | 58 | · | -1.6
Cc1[nH]n(-c2ccc([N+](=O)[O-])cc2)c(=O)c1N=Nc1nc2ccccc2s1 | 6 | · | 35* | 41 | · | ·
CC1CN(Cc2cc(=O)[nH]c(C(C)C)n2)CC(C)O1 (centres undefined) | 40 | · | · | · | · | 0.34
FC(F)(F)COc1nc(N2CCOCC2)nc(N(c2ccccc2)c2ccccc2)n1 | 3 | · | 40* | 92 | 94 | -0.94
CCn1c(SCC(=O)N2CCOCC2)nc2sc3c(c2c1=O)CCCC3 | 8 | · | 39* | 98 | 88 | -0.13
COCCn1nnnc1C(c1ccc(OC)cc1)N1CCN(c2ccccc2F)CC1 (centres undefined) | 4 | -1 | · | · | · | -3.5*
O=C(OCCN1C(=O)c2ccccc2C1=O)c1cc(=O)[nH]c2ccccc12 | 13 | -2 | 97 | 97 | 87 | -0.67
Cc1ccc2c(c1)c1c3n2CCN=C3CCC1 | · | · | 92 | 83 | 98 | -0.29
COc1ccc(Cc2nc(C(=O)Nc3ccc(Cl)cc3)cs2)cc1 | -4 | · | 100 | 21* | 112 | 1.6
CC1C(O)=C(c2nc3ccccc3[nH]2)C(=N)N1c1ccccc1 (centres undefined) | -2 | 8 | 22* | 74 | 79 | -0.56
Cc1ccc2c(c1)[nH]c1c(N3CCN(Cc4ccccc4)CC3)ncnc12 | -69 | 34* | 56 | 15* | 92 | -2.8
CCC(C)(C)n1nnnc1C(c1ccc(O)c(OC)c1)N1CCc2ccccc2C1 (centres undefined) | -15 | · | 34* | 94 | 87 | -0.51
Cc1cc(C(=O)Nc2sc3c(c2C#N)CCC(C(C)(C)C)C3)no1 (centres undefined) | -6 | 1 | 23* | 67 | 89 | -0.78
Cc1cc(C(=O)OCn2nnc3ccccc3c2=O)c(C)n1-c1ccccc1 | 12 | 2 | 85 | 99 | 93 | -3.7*
SMILES | F-actin modifier | Jurkat viability | H69AR growth 86K | HUVEC inhibit | Fibroblast inh | PTK2B oligo ant
COc1cc(NC(=O)c2cccs2)c(C(=O)OCC(=O)NC(=O)NCc2ccccc2)cc1OC | 8 | · | 27* | 74 | 100 | -0.03
COC(=O)c1cc(OC)c(OC)cc1NC(=O)c1ccc(C)o1 | · | · | 66 | 81 | 104 | -0.38
CCOC(=O)CN1CCc2c(C)nc3c(-c4ccc(OC)c(OC)c4)cnn3c21 | · | · | · | · | · | -0.6
C=CCn1c(SCC(=O)Nc2ccc(C(=O)OCC)cc2)nnc1-c1sc(N)nc1C | -8 | 0 | 39* | 99 | 101 | -0.8
CCCc1c(O)nc(SCCN(CC)CC)n(C(=O)c2ccccc2)c1=O | -22 | -6 | 93 | 89 | 99 | 0.05
CSCCC(C(=O)Nc1ccc2c(c1)OCO2)N1C(=O)c2ccccc2C1=O (centres undefined) | 2 | · | 92 | 101 | · | 0.88
CCOc1ccccc1-c1nc(-c2ccc(NC(=O)Cc3ccc(OC)cc3)cc2)no1 | 38 | 5 | 11* | 20* | 65 | -0.32
CC1CC(C)(C)Nc2ccc(OC(=O)c3ccco3)cc21 (centres undefined) | 3 | 9 | 1.1* | 5.7* | 1.7* | -1.6
Cc1cc(C)cc(C(=O)N2CC(=O)Nc3ccccc32)c1 | -7 | · | 35* | 45 | 50* | -0.36
Cn1c(SCC(=O)NC(c2ccccc2)c2ccccc2)nnc1-c1cccs1 | 11 | · | 81 | 103 | 109 | -0.38
COc1ccc(C2C3=C(CC(C)(C)CC3=O)Nc3c2c(=O)[nH]c2nc(C)nn32)cc1 (centres undefined) | -3 | -10 | · | 95 | 110 | 0.09
Cc1cc(C(=O)CSc2nnc(-c3ccc(F)cc3)o2)c(C)n1CC1COc2ccccc2O1 (centres undefined) | ? | · | 33* | 52 | 81 | 0.8
CCC(=O)N1CCc2cc(S(=O)(=O)N3CCN(c4ccccn4)CC3)ccc21 | 1 | · | 89 | 118 | 94 | -0.39
CCc1[nH]nc2c1C(c1ccc(Br)s1)C(C#N)=C(N)O2 (centres undefined) | 21 | · | 1.7* | 69 | 24* | 0.02
CC(=O)c1cnc2c(-c3ccc(Cl)cc3)c(C)nn2c1C | -14 | · | 84 | 28* | 83 | 0.62
COC(=O)/C=C1\C(=O)N(c2nc3ccc(OC)cc3s2)C(=S)N1c1ccc(F)cc1 | 8 | · | · | · | · | ·
COc1ccc2[nH]c(=O)c(CN(CC3CCCO3)C(=O)Nc3ccccc3OC)cc2c1 (centres undefined) | 28 | 7 | 20* | 64 | 87 | -0.81
O=S(=O)(C/C(=C/CO)S(=O)(=O)c1ccccc1)c1ccccc1 | -2 | 98* | · | · | · | -0.78
CC1=C(C)SC(=C(C#N)c2nnc(N3CCOCC3)n2-c2ccccc2)S1 | · | -2 | 87 | 91 | 99 | ·
COc1cccc(C2=NOC(C(=O)NCCN3CCOCC3)C2)c1 (centres undefined) | 6 | 8 | 94 | 98 | 97 | 0.44
CC(C)(C)c1ccc(C(=O)Nc2cccc3c(=O)[nH][nH]c(=O)c23)cc1 | · | · | · | · | · | -0.56
N#C/C(=C\c1cc(Cl)cc(Cl)c1O)C(=O)NC1CCCCC1 | 16 | · | · | · | · | 0.95
Cc1ccc(Cl)cc1NC(=O)c1cccc(OC(F)F)c1 | 4 | · | · | · | · | -0.94
COC(CN(C(=O)CCl)C(C(=O)NC1CCCCC1)c1ccc(C)cc1)OC (centres undefined) | · | · | · | · | · | 0.61
